Assay results from ChEMBL document CHEMBL1137665, “Antistaphylococcal activity of CG400549, a new experimental FabI inhibitor, compared with that of other agents” (2007).
Converted amounts (≈) assume the structure as drawn.

Experiments:
Type in all cases: functional
Staphylococcus aureus [1] = experiment: Antimicrobial activity against methicillin-resistant Staphylococcus aureus 547 after 21 passages with daptomycin measured after 10 antibiotic-free subculture by multi-step resistance selection technique
Summary of the method: (§1)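 Mutants from multistep daily serial passage in subinhibitory drug were then subcultured daily 10 times on antibiotic-free medium. MIC was redetermined after these subcultures to assess stability. Clone identity was checked by pulsed-field gel electrophoresis.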

Staphylococcus aureus [2] = experiment: Antimicrobial activity against panton-valentine leukocidin-positive community-acquired methicillin-resistant Staphylococcus aureus 490 by agar dilution CLSI method
Summary of the method: (§2)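 Agar dilution MIC per CLSI methodology; calcium supplemented for daptomycin testing; vancomycin plates read after a full 24-h incubation.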

Staphylococcus aureus [3] = experiment: Antimicrobial activity against methicillin-resistant Staphylococcus aureus 547 after 14 passages by multi-step resistance selection technique
Summary of the method: (§3)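 Multistep selection by daily serial passage of each strain in subinhibitory drug concentrations for the stated number of passages. Mutant MIC was then determined. Identity of mutants and parents was confirmed by pulsed-field gel electrophoresis.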

Staphylococcus aureus [4] = experiment: Antimicrobial activity against methicillin-resistant Staphylococcus aureus 547 after 14 passages with CG400549 measured after 10 antibiotic-free subculture by multi-step resistance selection technique; summary of the method: as §1
Staphylococcus aureus [5] = experiment: Antimicrobial activity against methicillin-resistant Staphylococcus aureus 547 after 48 passages with Linezolid measured after 10 antibiotic-free subculture by multi-step resistance selection technique; summary of the method: as §1
Staphylococcus aureus [6] = experiment: Antimicrobial activity against methicillin-resistant Staphylococcus aureus 525 by agar dilution CLSI method
Summary of the method: (§4)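 CLSI agar dilution MIC against S. aureus clinical isolates. Calcium was added to the medium for daptomycin testing. Vancomycin plates were read after a full 24-h incubation.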

Staphylococcus aureus [7] = experiment: Antimicrobial activity against panton-valentine leukocidin-positive community-acquired methicillin-resistant Staphylococcus aureus 490 after 17 passages by multi-step resistance selection technique
Summary of the method: (§5)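 Multistep selection: 10 S. aureus strains (8 MRSA incl. two VRSA, two VISA; 2 MSSA) serially passaged daily at subinhibitory concentrations of each antimicrobial; MICs of mutants retested and compared with parent; clone identity versus parent confirmed by pulsed-field gel electrophoresis at study end.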

Staphylococcus aureus [8] = experiment: Antimicrobial activity against methicillin-susceptible Staphylococcus aureus 543 after 18 passages with quinupristin-dalfopristin measured after 10 antibiotic-free subculture by multi-step resistance selection technique; summary of the method: as §1
Staphylococcus aureus [9] = experiment: Antimicrobial activity against vancomycin-resistant Staphylococcus aureus 509 Michigan by agar dilution CLSI method; summary of the method: as §2
Staphylococcus aureus [10] = experiment: Antimicrobial activity against vancomycin-intermediate Staphylococcus aureus 555 Hershey after 14 passages by multi-step resistance selection technique; summary of the method: as §5
Staphylococcus aureus [11] = experiment: Antimicrobial activity against panton-valentine leukocidin-negative community-acquired methicillin-resistant Staphylococcus aureus 481 after 14 passages by multi-step resistance selection technique; summary of the method: as §3
Staphylococcus aureus [12] = experiment: Antimicrobial activity against methicillin-susceptible Staphylococcus aureus 543 after single-step resistance selection by agar dilution CLSI method
Summary of the method: (§6)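 Single-step selection on drug-containing agar across 10 strains (2 MSSA, 8 MRSA, including VRSA and VISA). Colonies arising on confluent background growth were retested by CLSI agar dilution MIC. Resistance was defined as an MIC more than 4× the parent MIC.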

Staphylococcus aureus [13] = experiment: Antimicrobial activity against methicillin-susceptible Staphylococcus aureus 543 after 14 passages by multi-step resistance selection technique; summary of the method: as §3
Staphylococcus aureus [14] = experiment: Antimicrobial activity against methicillin-susceptible Staphylococcus aureus 543 after 17 passages with daptomycin measured after 10 antibiotic-free subculture by multi-step resistance selection technique; summary of the method: as §1
Staphylococcus aureus [15] = experiment: Antimicrobial activity against vancomycin-intermediate Staphylococcus aureus 555 Hershey after 20 passages with quinupristin-dalfopristin measured after 10 antibiotic-free subculture by multi-step resistance selection technique
Summary of the method: (§7)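 Multistep-selected mutants (daily passage at subinhibitory drug levels) then subcultured 10 times daily on antibiotic-free medium; MIC redetermined afterwards and compared with the MIC recorded at the end of selection; clone identity to parent checked by pulsed-field gel electrophoresis.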

Staphylococcus aureus [16] = experiment: Antimicrobial activity against panton-valentine leukocidin-negative community-acquired methicillin-resistant Staphylococcus aureus 481 after 14 passages with CG400549 measured after 10 antibiotic-free subculture by multi-step resistance selection technique; summary of the method: as §1
Staphylococcus aureus [17] = experiment: Antimicrobial activity against vancomycin-intermediate Staphylococcus aureus 504 after 14 passages by multi-step resistance selection technique; summary of the method: as §5
Staphylococcus aureus [18] = experiment: Antimicrobial activity against vancomycin-intermediate Staphylococcus aureus 504 after 16 passages with quinupristin-dalfopristin measured after 10 times antibiotic-free subculture by multi-step resistance selection technique; summary of the method: as §7
Staphylococcus aureus [19] = experiment: Antimicrobial activity against methicillin-susceptible Staphylococcus aureus by agar dilution CLSI method; summary of the method: as §4
Staphylococcus aureus [20] = experiment: Antimicrobial activity against methicillin and vancomycin-resistant Staphylococcus aureus 509 after single-step resistance selection by agar dilution CLSI method; summary of the method: as §6
Staphylococcus aureus [21] = experiment: Antimicrobial activity against methicillin-susceptible Staphylococcus aureus 543 after 14 passages with CG400549 measured after 10 antibiotic-free subculture by multi-step resistance selection technique; summary of the method: as §1
Staphylococcus aureus [22] = experiment: Antimicrobial activity against methicillin-susceptible Staphylococcus aureus 540 after 14 passages by multi-step resistance selection technique; summary of the method: as §3
Staphylococcus aureus [23] = experiment: Antimicrobial activity against community-acquired vancomycin-intermediate Staphylococcus aureus 504 by agar dilution CLSI method; summary of the method: as §4
Staphylococcus aureus [24] = experiment: Antimicrobial activity against methicillin-resistant Staphylococcus aureus 481 after single-step resistance selection by agar dilution CLSI method; summary of the method: as §6
Staphylococcus aureus [25] = experiment: Antimicrobial activity against methicillin-susceptible Staphylococcus aureus 540 after 14 passages with CG400549 measured after 10 antibiotic-free subculture by multi-step resistance selection technique; summary of the method: as §1
Staphylococcus aureus [26] = experiment: Antimicrobial activity against methicillin-resistant Staphylococcus aureus 525 after 14 passages with CG400549 measured after 10 antibiotic-free subculture by multi-step resistance selection technique; summary of the method: as §1
Staphylococcus aureus [27] = experiment: Antimicrobial activity against vancomycin-resistant Staphylococcus aureus 509 Michigan after 28 passages with Linezolid measured after 10 antibiotic-free subculture by multi-step resistance selection technique; summary of the method: as §7
Staphylococcus aureus [28] = experiment: Antimicrobial activity against vancomycin-intermediate Staphylococcus aureus 504 after 50 passages by multi-step resistance selection technique
Summary of the method: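 Multistep selection: S. aureus strains (MSSA and MRSA, including VISA and VRSA) were passaged serially once daily in subinhibitory concentrations of each antimicrobial. Mutant and parent identities were confirmed by pulsed-field gel electrophoresis at the end of the study. Mutant MIC stability was checked after 10 daily subcultures on antibiotic-free media.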

Staphylococcus aureus [29] = experiment: Antimicrobial activity against methicillin-susceptible Staphylococcus aureus 543 after 17 passages by multi-step resistance selection technique; summary of the method: as §3
Staphylococcus aureus [30] = experiment: Antimicrobial activity against vancomycin-resistant Staphylococcus aureus 509 Michigan after 20 passages by multi-step resistance selection technique; summary of the method: as §5
Staphylococcus aureus [31] = experiment: Antimicrobial activity against vancomycin-intermediate Staphylococcus aureus 555 Hershey after 50 passages by multi-step resistance selection technique; summary of the method: as §5
Staphylococcus aureus [32] = experiment: Antimicrobial activity against methicillin-resistant Staphylococcus aureus 547 after 21 passages by multi-step resistance selection technique; summary of the method: as §3
Staphylococcus aureus [33] = experiment: Antimicrobial activity against methicillin-susceptible Staphylococcus aureus 540 after 24 passages by multi-step resistance selection technique; summary of the method: as §3
Staphylococcus aureus [34] = experiment: Antimicrobial activity against methicillin-resistant Staphylococcus aureus 525 after 20 passages by multi-step resistance selection technique; summary of the method: as §3
Staphylococcus aureus [35] = experiment: Antimicrobial activity against vancomycin-resistant Staphylococcus aureus 510 Hershey after 18 passages by multi-step resistance selection technique; summary of the method: as §5
Staphylococcus aureus [36] = experiment: Antimicrobial activity against panton-valentine leukocidin-positive community-acquired methicillin-resistant Staphylococcus aureus 490 after 14 passages by multi-step resistance selection technique; summary of the method: as §5

| Compound | MIC (Staphylococcus aureus [1]) | MIC (Staphylococcus aureus [2]) | MIC (Staphylococcus aureus [4]) | MIC (Staphylococcus aureus [5]) | MIC (Staphylococcus aureus [6]) | MIC (Staphylococcus aureus [8]) | MIC (Staphylococcus aureus [9]) | MIC (Staphylococcus aureus [11]) | MIC (Staphylococcus aureus [12]) | MIC (Staphylococcus aureus [14]) | MIC (Staphylococcus aureus [15]) | MIC (Staphylococcus aureus [16]) | MIC (Staphylococcus aureus [18]) | MIC50 (Staphylococcus aureus [19]) | MIC90 (Staphylococcus aureus [19]) | MIC (Staphylococcus aureus [20]) | MIC (Staphylococcus aureus [21]) | MIC (Staphylococcus aureus [23]) | MIC (Staphylococcus aureus [24]) | MIC (Staphylococcus aureus [25]) | also measured |
| --- | --- | --- | --- | --- | --- | --- | --- | --- | --- | --- | --- | --- | --- | --- | --- | --- | --- | --- | --- | --- | --- |
| Cc1c(N)cccc1Cn1ccc(OCCc2cccs2)cc1=O [CG-400549] | 0.125 µg/mL (≈ 0.367 µM) | 0.25 µg/mL (≈ 0.734 µM) | 8 µg/mL (≈ 23.5 µM) | 0.125 µg/mL (≈ 0.367 µM) | 0.25 µg/mL (≈ 0.734 µM) | 0.125 µg/mL (≈ 0.367 µM) | 1 µg/mL (≈ 2.94 µM) | 2 µg/mL (≈ 5.87 µM) | 0.125 µg/mL (≈ 0.367 µM) | 0.125 µg/mL (≈ 0.367 µM) | 0.25 µg/mL (≈ 0.734 µM) | 2 µg/mL (≈ 5.87 µM) | 0.5 µg/mL (≈ 1.47 µM) | 0.25 µg/mL (≈ 0.734 µM) | 0.25 µg/mL (≈ 0.734 µM) | 0.125 µg/mL (≈ 0.367 µM) | 8 µg/mL (≈ 23.5 µM) | 0.25 µg/mL (≈ 0.734 µM) | 0.125 µg/mL (≈ 0.367 µM) | 4 µg/mL (≈ 11.7 µM) | MIC (Staphylococcus aureus [3]): 32 µg/mL (≈ 94 µM); MIC (Staphylococcus aureus [7]): 8 µg/mL (≈ 23.5 µM); MIC (Staphylococcus aureus [10]): 2 µg/mL (≈ 5.87 µM); MIC (Staphylococcus aureus [13]): 8 µg/mL (≈ 23.5 µM); MIC (Staphylococcus aureus [17]): 2 µg/mL (≈ 5.87 µM); MIC (Staphylococcus aureus [22]): 16 µg/mL (≈ 47 µM); MIC (Staphylococcus aureus [26]): 4 µg/mL (≈ 11.7 µM); MIC (Staphylococcus aureus [27]): 0.5 µg/mL (≈ 1.47 µM) |
| CCCCCCCCCC(=O)N[C@@H](Cc1c[nH]c2ccccc12)C(=O)N[C@H](CC(N)=O)C(=O)N[C@@H](CC(=O)O)C(=O)N[C@@H]1C(=O)NCC(=O)N[C@@H](CCCN)C(=O)N[C@@H](CC(=O)O)C(=O)N[C@H](C)C(=O)N[C@@H](CC(=O)O)C(=O)NCC(=O)N[C@H](CO)C(=O)N[C@@H]([C@H](C)CC(=O)O)C(=O)N[C@@H](CC(=O)c2ccccc2N)C(=O)O[C@@H]1C | 4 µg/mL (≈ 2.47 µM) | 1 µg/mL (≈ 0.617 µM) | 1 µg/mL (≈ 0.617 µM) | 2 µg/mL (≈ 1.23 µM) | 1 µg/mL (≈ 0.617 µM) | 2 µg/mL (≈ 1.23 µM) | 1 µg/mL (≈ 0.617 µM) | 8 µg/mL (≈ 4.94 µM) | 0.5 µg/mL (≈ 0.309 µM) | 4 µg/mL (≈ 2.47 µM) | 2 µg/mL (≈ 1.23 µM) | 1 µg/mL (≈ 0.617 µM) | 2 µg/mL (≈ 1.23 µM) | 1 µg/mL (≈ 0.617 µM) | 1 µg/mL (≈ 0.617 µM) | 0.5 µg/mL (≈ 0.309 µM) | 1 µg/mL (≈ 0.617 µM) | 4 µg/mL (≈ 2.47 µM) | 0.5 µg/mL (≈ 0.309 µM) | 1 µg/mL (≈ 0.617 µM) | MIC (Staphylococcus aureus [28]): 16 µg/mL (≈ 9.87 µM); MIC (Staphylococcus aureus [29]): 8 µg/mL (≈ 4.94 µM); MIC (Staphylococcus aureus [30]): 8 µg/mL (≈ 4.94 µM); MIC (Staphylococcus aureus [31]): 32 µg/mL (≈ 19.7 µM); MIC (Staphylococcus aureus [32]): 8 µg/mL (≈ 4.94 µM); MIC (Staphylococcus aureus [33]): 8 µg/mL (≈ 4.94 µM); MIC (Staphylococcus aureus [34]): 8 µg/mL (≈ 4.94 µM); MIC (Staphylococcus aureus [35]): 8 µg/mL (≈ 4.94 µM); MIC (Staphylococcus aureus [36]): 8 µg/mL (≈ 4.94 µM); MIC (Staphylococcus aureus [26]): 1 µg/mL (≈ 0.617 µM); MIC (Staphylococcus aureus [27]): 2 µg/mL (≈ 1.23 µM) |
